ChEMBL document CHEMBL4732072, “Synthesis of 17β-hydroxysteroid dehydrogenase type 10 steroidal inhibitors: Selectivity, metabolic stability and enhanced potency” (Eur J Med Chem, 2021)

System: not listed separately
Experiment: Inhibition of human 17-beta-HSD10 expressed in HEK293 cells assessed as reduction in oxidation of [14C]-estradiol to [14C]-estrone incubated for 40 hrs by thin layer chromatography
Assay type: cell-based
Outline: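 The same HEK-293[17β-HSD10] cell assay was used: 2.5 x 10^5 cells, 0.5% final DMSO, 1 µM E2/[14C]-E2 (9:1) for 40 h at 37°C, with Et2O extraction, TLC and radioactivity quantification. Inhibitor was tested from 0.01 to 5 µM in triplicate. IC50 was calculated from the inhibition curves.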

Q: Which IC50 does the source give for `CN(C)S(=O)(=O)c1ccc(NC(=S)N2CCN(C[C@@]3(O)CC[C@@]4(C)[C@@H](CC[C@@H]5[C@@H]4CC[C@]4(C)C(=O)CC[C@@H]54)C3)CC2)cc1` here?
A: 1070 nM

Q: Which IC50 does the source give for `C[C@]12CC[C@](O)(CN3CCN(C(=S)NCc4cccc(C(F)(F)F)c4)CC3)C[C@@H]1CC[C@@H]1[C@@H]2CC[C@]2(C)C(=O)CC[C@@H]12` here?
A: 1410 nM

Q: For `C[C@]12CC[C@](O)(CN3CCN(C(=O)c4ccc(-c5ccccc5)cc4)CC3)C[C@@H]1CC[C@@H]1[C@@H]2CC[C@]2(C)C(=O)CC[C@@H]12`, which IC50 is on record?
A: 2600 nM

Q: With `C[C@]12CC[C@](O)(CN3CCN(C(=O)c4ccc(C(=O)c5ccccc5)cc4)CC3)C[C@@H]1CC[C@@H]1[C@@H]2CC[C@]2(C)C(=O)CC[C@@H]12` as the compound, how does the IC50 read?
A: 2850 nM

Q: With `COc1cc(CN2CCN(C[C@@]3(O)CC[C@@]4(C)[C@@H](CC[C@@H]5[C@@H]4CC[C@]4(C)C(=O)CC[C@@H]54)C3)CC2)ccc1C` as the compound, how does the IC50 read?
A: 420 nM

Q: With `CC(=O)c1cccc(C(=O)N2CCN(C[C@@]3(O)CC[C@@]4(C)[C@@H](CC[C@@H]5[C@@H]4CC[C@]4(C)C(=O)CC[C@@H]54)C3)CC2)c1` as the compound, how does the IC50 read?
A: 2300 nM

Q: Which IC50 does the source give for `C[C@]12CC[C@](O)(CN3CCN(C(=O)c4ccc(C#N)cc4)CC3)C[C@@H]1CC[C@@H]1[C@@H]2CC[C@]2(C)C(=O)CC[C@@H]12` here?
A: 1660 nM

Q: Which IC50 does the source give for `CCN(C)S(=O)(=O)N1CCN(C[C@@]2(O)CC[C@@]3(C)[C@@H](CC[C@@H]4[C@@H]3CC[C@]3(C)C(=O)CC[C@@H]43)C2)CC1` here?
A: 1570 nM

Q: With `COc1cc(CN2CCN(C[C@@]3(O)CC[C@@]4(C)[C@@H](CC[C@@H]5[C@@H]4CC[C@]4(C)[C@H](O)CC[C@@H]54)C3)CC2)ccc1C(F)(F)F` as the compound, how does the IC50 read?
A: 950 nM

Q: For `COc1cc(CN2CCN(C[C@@]3(O)CC[C@@]4(C)[C@@H](CC[C@@H]5[C@@H]4CC[C@]4(C)C(=O)CC[C@@H]54)C3)CC2)ccc1C(F)(F)F`, which IC50 is on record?
A: 140 nM

System: HEK293
Experiment: Potency index, ratio of (3R,5S,8R,9S,10S,13S,14S)-3-hydroxy-3-((4-(3-methoxybenzyl)piperazin-1-yl)methyl)-10,13-dimethyltetradecahydro-1H-cyclopenta[a]phenanthren-17(2H)-one IC50 to compound IC50 for inhibition of human 17-beta-HSD10 expressed in HEK-293 cells
Assay type: cell-based

Q: Which Ratio IC50 does the source give for `CN(C)S(=O)(=O)c1ccc(NC(=S)N2CCN(C[C@@]3(O)CC[C@@]4(C)[C@@H](CC[C@@H]5[C@@H]4CC[C@]4(C)C(=O)CC[C@@H]54)C3)CC2)cc1` here?
A: 2.11

Q: For `C[C@]12CC[C@](O)(CN3CCN(C(=S)NCc4cccc(C(F)(F)F)c4)CC3)C[C@@H]1CC[C@@H]1[C@@H]2CC[C@]2(C)C(=O)CC[C@@H]12`, which Ratio IC50 is on record?
A: 1.6

Q: Which Ratio IC50 does the source give for `C[C@]12CC[C@](O)(CN3CCN(C(=O)c4ccc(-c5ccccc5)cc4)CC3)C[C@@H]1CC[C@@H]1[C@@H]2CC[C@]2(C)C(=O)CC[C@@H]12` here?
A: 0.87

Q: Which Ratio IC50 does the source give for `C[C@]12CC[C@](O)(CN3CCN(C(=O)c4ccc(C(=O)c5ccccc5)cc4)CC3)C[C@@H]1CC[C@@H]1[C@@H]2CC[C@]2(C)C(=O)CC[C@@H]12` here?
A: 0.79

Q: Which Ratio IC50 does the source give for `COc1cc(CN2CCN(C[C@@]3(O)CC[C@@]4(C)[C@@H](CC[C@@H]5[C@@H]4CC[C@]4(C)C(=O)CC[C@@H]54)C3)CC2)ccc1C` here?
A: 5.38

Q: For `CC(=O)c1cccc(C(=O)N2CCN(C[C@@]3(O)CC[C@@]4(C)[C@@H](CC[C@@H]5[C@@H]4CC[C@]4(C)C(=O)CC[C@@H]54)C3)CC2)c1`, which Ratio IC50 is on record?
A: 0.98

Q: For `C[C@]12CC[C@](O)(CN3CCN(C(=O)c4ccc(C#N)cc4)CC3)C[C@@H]1CC[C@@H]1[C@@H]2CC[C@]2(C)C(=O)CC[C@@H]12`, which Ratio IC50 is on record?
A: 1.36

Q: Which Ratio IC50 does the source give for `CCN(C)S(=O)(=O)N1CCN(C[C@@]2(O)CC[C@@]3(C)[C@@H](CC[C@@H]4[C@@H]3CC[C@]3(C)C(=O)CC[C@@H]43)C2)CC1` here?
A: 1.44

Q: With `COc1cc(CN2CCN(C[C@@]3(O)CC[C@@]4(C)[C@@H](CC[C@@H]5[C@@H]4CC[C@]4(C)[C@H](O)CC[C@@H]54)C3)CC2)ccc1C(F)(F)F` as the compound, how does the Ratio IC50 read?
A: 2.4

Q: With `COc1cc(CN2CCN(C[C@@]3(O)CC[C@@]4(C)[C@@H](CC[C@@H]5[C@@H]4CC[C@]4(C)C(=O)CC[C@@H]54)C3)CC2)ccc1C(F)(F)F` as the compound, how does the Ratio IC50 read?
A: 16.1
